Most compounds without a hit are left out; they make up all but 0.89% or so of the library.
XiGFP reactiv = activators of inactive X chromosome reactivation, primary screen, imaging, XiGFP fibroblasts, GFP high-content imaging, set 2; activation, % at 7.58 µM; XiGFP mouse fibroblasts, % GFP-positive cells imaging, 3 d; cells co-treated with 5-aza-dC sensitizer; scaled so ellipticine positive control = 100%; hit rate 0.055% among 360,000; AID 743238, 2013;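 active = mean normalized replicate activation at least 10% and every replicate at or above 10%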;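 also: 0% = median of on-plate neutral control wells and 100% = ellipticine 6 µM median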
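Material: XiGFP fibroblasts, SV40-immortalized. Buffer or medium: DMEM plus 5-aza-dC sensitizer. Compound: single concentration per compound, delivered by pin transfer. Times: 3 days compound exposure. Controls: ellipticine 6 µM.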
MIN6 prolif = inducers of MIN6 beta-cell proliferation, primary screen, ATP luminescence, uHTS; MIN6 cells proliferation, ATPlite luminescence, 48 h; cells starved in 0.2% serum; 100% = growth in 10% serum; proliferation, % at 10 µM; hit rate 0.29% among 330,000;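 active = compounds whose signal lies at least 3.5 SD above the mean of all wells on their plate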;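 also: 0% = DMSO-treated cells in low-serum medium and 100% = 10% serum control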
V-ATPase pHluor = regulators of yeast V-ATPase proton pumping, primary screen, pHLuorin cytosolic pH fluorescence | S. cerevisiae | response, % at 10 µM | hit rate 0.37% among 350,000; in the data active = response mostly above about 7.3%, no sharp cut-off; inactive = mostly below about 5.4%; also: actives read high
Arrestin-AP2 inh = inhibitors of beta-arrestin/AP2 binding, primary screen, biochemical, GPCR trafficking, flow cytometry | beta-arrestin 1 C-terminal peptide binding to AP2 beta2-adaptin appendage (human) | inhibition, % at 10 µM | FITC-arrestin peptide / GST-AP2 beads; AP2 beta2 appendage carries R879A mutation | hit rate 0.31% among 340,000;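 active = inhibition above a set limit, near 3 SD of compounds lacking own fluorescence, cut at about 54% in these data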;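 also: plate controls were DMSO wells for no effect and 5 µM unlabelled arrestin peptide for full effect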
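Assay system: GST-AP2 R879A bound to glutathione beads, E. coli-expressed; Medium: PBS with 0.05% Tween 20 and 0.1% BSA; Also added: fluorescein-tagged arrestin peptide at 50 nM final; Timing: 12 min plus 1 h, RT; Measured by: flow cytometry, FL1 (488/535 nm); Evaluation: percent drop in bead-associated FITC signal.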
T cell modulator = modulators of CD8 T cell-vesicle binding, primary screen, mouse 2C CD8+ T cells, flow cytometry; 2C CD8+ T cell-vesicle binding; active compounds read low; response (vesicle binding), % at 7 µM; hit rate 0.068% among 330,000;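 active = response, share of CD8 T cells binding vesicles, and their 90th percentile fluorescence all below set limits, cut at about 80% in these data, passing the limit was not always enough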;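 also: values below 100% mean blocked vesicle binding to the CD8+ T cells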
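Assay system – 2C mouse CD8+ T cells · Also added – QL9-loaded Drosophila micro-vesicles · Timing – Cell–vesicle co-incubation 1.5 h at 37 °C, staining 20 min on ice · Signal – flow cytometry of vesicle-bound cells · Measure – percent CD8+ FL2 mean versus row control · Controls – Peptide-free naked vesicles (low) and QL9 vesicles with 0.7% DMSO vehicle (high)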
NTR1 agonist = agonists of human NTR1, primary screen, imaging, U2OS cells, beta-arrestin-GFP, high content. activation, % at 20 µM. AID 493036, 2011. hit rate 0.17% among 330,000. Neurotensin receptor type 1 (Homo sapiens), P30989. NTR1-U2OS beta-arrestin-GFP spot imaging, agonist mode;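 active = activation at or above 40% of the spot to cytoplasm intensity ratio, with at least 20 cells analyzed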;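 also: 0% = DMSO without peptide and 100% = 100 nM NTR1 peptide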
Target sequence (P30989 whole entry, looked up): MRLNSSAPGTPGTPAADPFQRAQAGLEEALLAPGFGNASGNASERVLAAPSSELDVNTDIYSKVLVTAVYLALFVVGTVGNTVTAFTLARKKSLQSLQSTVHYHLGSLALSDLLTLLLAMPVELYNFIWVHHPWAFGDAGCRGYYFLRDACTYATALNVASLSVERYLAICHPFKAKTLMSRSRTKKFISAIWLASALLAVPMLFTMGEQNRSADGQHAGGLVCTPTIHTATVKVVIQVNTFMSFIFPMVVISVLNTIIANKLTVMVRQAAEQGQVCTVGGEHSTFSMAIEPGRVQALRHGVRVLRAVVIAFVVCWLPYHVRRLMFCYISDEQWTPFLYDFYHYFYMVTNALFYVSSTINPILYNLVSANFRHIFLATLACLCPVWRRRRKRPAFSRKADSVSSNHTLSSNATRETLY
VATPase regulator = yeast V-ATPase proton pumping modulators, confirmation, S. cerevisiae, pH-sensitive GFP, second cherry-pick; shares compounds with V-ATPase pHluor; S. cerevisiae pHLuorin cytosolic pH, V-ATPase proton transport; response, % at 10 µM; hit rate 2% among 980; AID 602197, 2012; in the data active = response above about 24%;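 also: plate controls were vehicle wells for no effect and positive control wells for full effect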
* marks the source's active call; other numbers are inactive results; i = inactive; / = no result shown.

SMILES	XiGFP reactiv	MIN6 prolif	V-ATPase pHluor	Arrestin-AP2 inh	T cell modulator	NTR1 agonist	VATPase regulator
COCCCNc1nc2ccccc2nc1NS(=O)(=O)c1ccc(C)c(C)c1	-0.1	-2.2	1.2	7.0	75.7	1.7	/
COc1cccc2c1nc(C)c1cc(C)oc12	/	-0.5	10.6*	8.9	538.5	-0.7	-4.5
O=C(NCCC1=CCCCC1)C1CCCN(S(=O)(=O)c2cccc3cccnc23)C1 (centres undefined)	0.2	-3.3	7.3*	25.4	116.6	4.3	-0.3
Cc1ccc(S(=O)(=O)n2cnc(C)c2)cc1	0.0	-1.5	13.4*	14.1	520.8	-0.8	1.4
O=C(O)c1cc(NC(=O)c2ccc3c(c2)C(=O)N(Cc2ccccc2)C3=O)cc(C(=O)O)c1	0.0	-1.2	7.6*	-4.6	231.1	-0.9	-1.7
COc1ccc(O)c(CN2CCC(n3nccc3NC(=O)c3ccccc3Cl)CC2)c1	0.0	-3.2	9.2*	47.2	242.9	0.4	2.2
Cc1ccc(N(C(=O)Nc2ccccc2)C2=NCC(C)S2)cc1 (centres undefined)	/	-0.2	0.6	7.8	647.6	0.2	/
COc1ccc2c3c([nH]c2c1)[C@H](CO)N(S(C)(=O)=O)CC31CCN(C(=O)CN(C)C)CC1	0.3	/	/	/	/	/	/
Cc1ccc(-c2cc(-c3ccc(C)cc3O)[nH]n2)cc1	0.1	-3.9	-1.2	7.7	252.8	9.9	/
CC(C)[C@H](CO)N(Cc1cccc(F)c1)c1nc(Nc2cccc(Cl)c2)c2ncn(C(C)C)c2n1	0.0	-8.7	-2.8	-2.8	732.7	4.2	/
CN1CCN(C(=O)C(N)Cc2ccccc2)CC1 (centres undefined)	0.0	-1.8	-1.7	14.7	259.2	1.9	/
Cc1ccc(C(=O)C2CCOC(C)(C)C2)cc1 (centres undefined)	0.2	-0.4	11.8*	3.0	350.4	0.9	-2.3
COc1ccc(NC(=O)C[C@H]2CC[C@H]3[C@@H](COc4ccc(NC(=O)C5CC5)cc4C(=O)N3C)O2)cc1	0.0	/	/	/	/	/	/
C[C@@H]1CN([C@H](C)CO)C(=O)c2cc(C#Cc3ccccc3)cnc2O[C@H]1CN(C)S(=O)(=O)c1ccccc1F	0.6	/	/	/	/	/	/
CC(=O)N[C@H]1CC[C@@H](CCNC(=O)C2CCCCC2)O[C@H]1CO	0.5	/	/	/	/	/	/
C[C@@H]1CCCCO[C@H](CN(C)C(=O)c2ccncc2)[C@H](C)CN([C@H](C)CO)C(=O)c2cc(NS(=O)(=O)c3ccccc3)ccc2O1	-0.7	/	/	/	/	/	/
Cc1ccccc1/C=N/Nc1nc2ccccc2[nH]1	0.0	-3.3	-4.7	8.0	376.1	0.6	/
O=C(NNS(=O)(=O)c1ccccc1[N+](=O)[O-])c1ccccc1Cl	-0.1	-2.3	11.8*	4.1	914.0	1.5	-1.7
CCOC(=O)CSc1nc2ccccc2c(=O)[nH]1	0.0	3.6	10.2*	7.7	136.4	-1.3	-0.2
COc1ccc2c3c([nH]c2c1)[C@@H](CO)N(C(=O)Nc1c(C)noc1C)CC31CCN(CC2CCCCC2)CC1	0.3	/	/	/	/	/	/
C/C(=C/c1ccccc1)C(=O)N1CCC(C)CC1	0.1	-2.7	11.2*	39.7	341.0	-0.7	-1.8
c1ccc(Nc2ccccn2)cc1	/	1.1	3.3	-0.8	303.9	0.0	/
O=S1(=O)N(Cc2ccccc2F)CCCN1Cc1c(F)cccc1Cl	0.1	0.0	9.6*	3.0	292.7	3.2	-0.1
COCC(=O)Nc1ccc2c(c1)[C@@H]1C[C@@H](CC(=O)NCc3ccc(Cl)cc3)O[C@@H](CO)[C@@H]1O2	0.0	/	/	/	/	/	/
CCOc1ccc(C2C(C#N)=C(N)SC(N)=C2C#N)c(OCC)c1	/	-2.4	12.2*	-0.2	257.2	-0.8	7.7
SMILES	XiGFP reactiv	MIN6 prolif	V-ATPase pHluor	Arrestin-AP2 inh	T cell modulator	NTR1 agonist	VATPase regulator
CC(C)NC(=O)Nc1ccc2c(c1)C(=O)N([C@@H](C)CO)C[C@@H](C)[C@H](CN(C)Cc1ccc3c(c1)OCO3)OCCCC[C@H](C)O2	0.1	/	/	/	/	/	/
C[C@@H]1CN([C@H](C)CO)C(=O)c2cc(C#Cc3cccc(F)c3)cnc2O[C@H]1CN(C)C(=O)C1CCOCC1	1.4	/	/	/	/	/	/
O=c1[nH]c(CN2CCN(c3ccccc3O)CC2)nc2ccccc12	/	-0.2	14.3*	17.1	235.7	0.2	0.1
CCOC(=O)C1C(C(=O)OC)=C(c2ccc(OC)cc2)c2ccc(OC)cc2N1S(=O)(=O)C(F)(F)F (centres undefined)	/	/	8.0*	38.0	/	6.8	3.5
COc1ccc(OCCC(=O)OCC(=O)NCCc2ccccc2)cc1	0.1	0.9	7.6*	-8.6	505.7	-1.0	0.2
C[C@@H](NC(=O)[C@@H]1[C@@H](CO)[C@@H]2Cn3c(cccc3=O)[C@@H]2N1S(C)(=O)=O)c1ccccc1	0.3	/	/	/	/	/	/
COc1ccc(/C=N/Nc2nc(N3CCCC3)nc(N3CCCC3)n2)cc1	0.1	/	-2.8	7.0	i	/	/
Cc1c(N=Nc2ccc(O)cc2)c(=O)n(-c2ccccc2)n1C	-0.1	-0.2	-1.6	4.2	188.6	0.7	/
CC1CCCCC1NC(=O)Cn1nnc2ccccc2c1=O (centres undefined)	-0.2	1.7	17.6*	5.6	295.0	-0.8	-3.2
O=C(CSc1nc2ccccc2c(=O)n1-c1ccccc1F)NC1CC1	0.6	-1.5	0.2	4.3	598.8	-1.1	/
CCCN(CCC)CC(O)COc1ccc2c(c1)OCO2 (centres undefined)	0.0	-1.7	8.9*	12.8	405.2	0.1	-4.2
Cc1ccc(S(=O)(=O)NCC(=O)N2CCCCC2)cc1	0.0	-1.7	11.6*	25.0	i	1.6	-41.7
C[C@@H](NC(=O)C[C@H]1C[C@H]2c3cc(NC(=O)CC4CC4)ccc3O[C@H]2[C@@H](CO)O1)c1ccccc1	-0.1	/	/	/	/	/	/
C[C@@H]1CN([C@@H](C)CO)C(=O)Cc2cc(NC(=O)Cc3ccccc3)ccc2O[C@H]1CN(C)C	-0.1	/	/	/	/	/	/
C/C(=N\Nc1ccccn1)c1cccs1	-0.1	-0.1	20.7*	17.2	337.5	-1.1	3.1
CN(CC(=O)Nc1ccc(N2CCOCC2)cc1)C(=O)CC(c1ccccc1)c1ccccc1	0.1	-0.2	11.7*	5.0	178.3	0.2	2.4
Cc1cccc(-n2nc(C)c3c2NC2=C(C(=O)CCC2)C3c2ccccn2)c1 (centres undefined)	0.3	-1.6	0.3	13.5	247.0	2.0	/

Source: PubChem BioAssay
